Laboratory results from ChEMBL document CHEMBL4819117, “Probing cytochrome P450 (CYP) bioactivation with chloromethylindoline bioprecursors derived from the duocarmycin family of compounds” (Bioorg Med Chem, 2021).

Legend:
EJ [1] = experiment: Antiproliferative activity against human EJ138 cells deficit in CYPs assessed as inhibition of cell growth after 96 hrs by MTT assay; assay type: functional, cell-based
How it was run: (§1)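 Cells kept as monolayers at 37 °C in 5% CO2: EJ-138 and RT112 in RPMI 1640 with 10% FBS, sodium pyruvate and 2 mM L-glutamine; CHO and CHO-1A1 in DMEM. Compounds were taken from DMSO stocks into medium over 0.001–100 μM, with final DMSO ≤0.1%. Exposure lasted 96 h, then MTT read-out. IC50 values are mean ± SD of at least three independent assays.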

RT-112 = experiment: Antiproliferative activity against human RT112 cells proficient in CYP1A1 assessed as inhibition of cell growth after 96 hrs by MTT assay; assay type: functional, cell-based; settings: RT-112, 96 h; how it was run: as §1
CHO [2] = experiment: Antiproliferative activity against wild type chinese hamster CHO cells deficit in CYPs assessed as inhibition of cell growth after 96 hrs by MTT assay; assay type: functional, cell-based; settings: Cricetulus griseus; how it was run: as §1
CHO [3] = experiment: Antiproliferative activity against chinese hamster CHO cells transfected with CYP1A1 assessed as inhibition of cell growth after 96 hrs by MTT assay; assay type: functional, cell-based; settings: Cricetulus griseus; how it was run: as §1
EJ [4] = experiment: Antiproliferative activity against human EJ138 cells assessed as inhibition of cell growth preincubated for 1 hr with CYP null bactosomes measured after 96 hrs by MTT assay; assay type: functional, cell-based
How it was run: (§2)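 Compound (50 μM) incubated 1 h at 37 °C with 20 pmol CYP bactosomes (CYP null, 1A1, 1A2, 1B1 or 3A4) in 2 mM NADPH, 1 mM MgCl₂, Tris-HCl pH 7.4. Metabolites were extracted with acetonitrile, centrifuged, and the supernatant dried and taken up in DMSO. EJ138 cells were exposed 96 h and growth read by MTT assay.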

EJ [5] = experiment: Antiproliferative activity against human EJ138 cells assessed as inhibition of cell growth preincubated for 1 hr with human CYP1A1 expressing bactosomes measured after 96 hrs by MTT assay; assay type: functional, cell-based; how it was run: as §2
EJ [6] = experiment: Antiproliferative activity against human EJ138 cells assessed as inhibition of cell growth preincubated for 1 hr with human CYP1A2 expressing bactosomes measured after 96 hrs by MTT assay; assay type: functional, cell-based; how it was run: as §2
EJ [7] = experiment: Antiproliferative activity against human EJ138 cells assessed as inhibition of cell growth preincubated for 1 hr with human CYP1B1 expressing bactosomes measured after 96 hrs by MTT assay; assay type: functional, cell-based; how it was run: as §2
EJ [8] = experiment: Antiproliferative activity against human EJ138 cells assessed as inhibition of cell growth preincubated for 1 hr with human CYP3A4 expressing bactosomes measured after 96 hrs by MTT assay; assay type: functional, cell-based; how it was run: as §2
[9] = Drug metabolism in Wistar rat liver microsomes assessed as CYP-mediated metabolite M16 formation at 0.5 to 23.5 uM prewarmed for 5 mins followed by NADPH addition and measured after 30 mins by HPLC-fluorescence detector analysis; assay type: ADME; settings: 35 min, dose 0.5-23.5 µM
Cytochrome P450 [10] = experiment: Drug metabolism in human liver microsomes assessed as CYP-mediated metabolite M16 formation at 0.5 to 23.5 uM prewarmed for 5 mins followed by NADPH addition and measured after 30 mins by HPLC-fluorescence detector analysis; assay type: ADME; settings: 35 min, dose 0.5-23.5 µM
EJ [11] = experiment: Potentiation factor, ratio of IC50 for antiproliferative activity against human EJ138 cells preincubated for 1 hr with CYP null bactosomes to IC50 for antiproliferative activity against human EJ138 cells preincubated for 1 hr with human CYP1A1 expressing bactosomes; assay type: functional
How it was run: (§3)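 Potentiation factor = IC₅₀ in EJ138 given control (CYP null) bactosome extract ÷ IC₅₀ with the named CYP isoform extract. Extracts came from 1 h, 37 °C incubations of 50 μM compound with 20 pmol bactosomes plus 2 mM NADPH, 1 mM MgCl₂, Tris-HCl pH 7.4. Cells were exposed 96 h and read by MTT.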

EJ [12] = experiment: Potentiation factor, ratio of IC50 for antiproliferative activity against human EJ138 cells preincubated for 1 hr with CYP null bactosomes to IC50 for antiproliferative activity against human EJ138 cells preincubated for 1 hr with human CYP1A2 expressing bactosomes; assay type: functional; how it was run: as §3
EJ [13] = experiment: Potentiation factor, ratio of IC50 for antiproliferative activity against human EJ138 cells preincubated for 1 hr with CYP null bactosomes to IC50 for antiproliferative activity against human EJ138 cells preincubated for 1 hr with human CYP1B1 expressing bactosomes; assay type: functional; how it was run: as §3
EJ [14] = experiment: Potentiation factor, ratio of IC50 for antiproliferative activity against human EJ138 cells preincubated for 1 hr with CYP null bactosomes to IC50 for antiproliferative activity against human EJ138 cells preincubated for 1 hr with human CYP3A4 expressing bactosomes; assay type: functional; how it was run: as §3
Cytochrome P450 1A1 [15] = target: T1, Cytochrome P450 1A1 (Homo sapiens, UniProt P04798); experiment: Drug metabolism assessed as human CYP1A1 expressed in bactosomes assessed as metabolite M2 with m/z 357.1 formation measured after 1 hr by LC-MS analysis; assay type: ADME; settings: recombinant enzyme
T1 sequence (P04798 whole entry): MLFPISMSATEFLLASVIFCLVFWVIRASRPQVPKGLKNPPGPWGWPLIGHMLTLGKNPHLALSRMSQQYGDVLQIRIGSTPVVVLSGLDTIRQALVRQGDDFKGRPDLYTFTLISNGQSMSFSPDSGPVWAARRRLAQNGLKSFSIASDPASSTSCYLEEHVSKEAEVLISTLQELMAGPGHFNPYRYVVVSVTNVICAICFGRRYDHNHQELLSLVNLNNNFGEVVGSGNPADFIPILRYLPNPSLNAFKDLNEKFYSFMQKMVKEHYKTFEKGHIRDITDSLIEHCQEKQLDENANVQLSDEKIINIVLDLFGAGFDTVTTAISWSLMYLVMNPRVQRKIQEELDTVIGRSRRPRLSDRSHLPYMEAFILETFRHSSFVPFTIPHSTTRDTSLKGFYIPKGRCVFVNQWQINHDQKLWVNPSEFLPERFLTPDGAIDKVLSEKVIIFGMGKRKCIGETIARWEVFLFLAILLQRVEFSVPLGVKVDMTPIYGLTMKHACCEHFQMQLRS

Cytochrome P450 1A1 [16] = target: T1, Cytochrome P450 1A1; experiment: Drug metabolism assessed as human CYP1A1 expressed in bactosomes assessed as metabolite M3 with m/z 339.1 formation measured after 1 hr by LC-MS analysis; assay type: ADME; settings: recombinant enzyme
Cytochrome P450 1A1 [17] = target: T1, Cytochrome P450 1A1; experiment: Drug metabolism assessed as human CYP1A1 expressed in bactosomes assessed as (3-(chloromethyl)-6-hydroxyindolin-1-yl)(5-methoxy-1H-indol-2-yl)methanone formation measured after 1 hr by LC-MS analysis; assay type: ADME; settings: recombinant enzyme
Cytochrome P450 1A2 = target: T2, Cytochrome P450 1A2 (Homo sapiens, UniProt P05177); experiment: Drug metabolism assessed as human CYP1A2 expressed in bactosomes assessed as (3-(chloromethyl)-6-hydroxyindolin-1-yl)(5-methoxy-1H-indol-2-yl)methanone formation measured after 1 hr by LC-MS analysis; assay type: ADME; settings: recombinant enzyme
T2 sequence (P05177 whole entry): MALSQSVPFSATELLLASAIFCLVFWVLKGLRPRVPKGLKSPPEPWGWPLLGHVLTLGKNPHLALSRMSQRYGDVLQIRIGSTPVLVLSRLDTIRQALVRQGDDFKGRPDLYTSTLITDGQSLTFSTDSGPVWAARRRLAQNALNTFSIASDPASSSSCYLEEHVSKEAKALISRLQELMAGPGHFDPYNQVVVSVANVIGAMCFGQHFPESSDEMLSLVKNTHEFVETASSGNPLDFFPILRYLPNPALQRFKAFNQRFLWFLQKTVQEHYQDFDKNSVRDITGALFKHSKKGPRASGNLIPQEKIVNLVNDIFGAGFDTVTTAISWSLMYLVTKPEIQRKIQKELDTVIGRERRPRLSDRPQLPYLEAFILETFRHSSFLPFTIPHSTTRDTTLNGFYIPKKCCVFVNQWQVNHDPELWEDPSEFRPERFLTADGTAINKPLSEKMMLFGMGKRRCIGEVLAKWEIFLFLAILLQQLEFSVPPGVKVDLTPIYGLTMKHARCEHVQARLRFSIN

Cytochrome P450 1A1 [18] = target: T1, Cytochrome P450 1A1; experiment: Drug metabolism assessed as recombinant human CYP1A1-mediated metabolite M2 with m/z 357.1 formation at 50 uM incubated for 1 hr in presence of reconstituted protein system by LC-MS analysis; assay type: ADME; settings: recombinant enzyme
How it was run: (§4)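 Substrate (50 μM) incubated at 37 °C with human recombinant CYP1A1 in a reconstituted system: NADPH cytochrome P450 reductase, freshly prepared DLPC (240 μM), 100 mM potassium phosphate pH 7.4. Reaction was started with NADPH (1 mM final) and aliquots quenched into dichloromethane over 60 min. Metabolites were profiled by HPLC with photodiode array and ESI⁺ quadrupole MS.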

Cytochrome P450 1A1 [19] = target: T1, Cytochrome P450 1A1; experiment: Drug metabolism assessed as recombinant human CYP1A1-mediated metabolite M3 with m/z 339.1 formation at 50 uM incubated for 1 hr in presence of reconstituted protein system by LC-MS analysis; assay type: ADME; settings: recombinant enzyme; how it was run: as §4
Cytochrome P450 1A1 [20] = target: T1, Cytochrome P450 1A1; experiment: Drug metabolism assessed as recombinant human CYP1A1-mediated metabolite M4 with m/z 327.1 formation at 50 uM incubated for 1 hr in presence of reconstituted protein system by LC-MS analysis; assay type: ADME; settings: recombinant enzyme; how it was run: as §4
Cytochrome P450 1A1 [21] = target: T1, Cytochrome P450 1A1; experiment: Drug metabolism assessed as recombinant human CYP1A1-mediated metabolite M5 with m/z 355.1 formation at 50 uM incubated for 1 hr in presence of reconstituted protein system by LC-MS analysis; assay type: ADME; settings: recombinant enzyme; how it was run: as §4
Cytochrome P450 1A1 [22] = target: T1, Cytochrome P450 1A1; experiment: Drug metabolism assessed as recombinant human CYP1A1-mediated metabolite M6 with m/z 373.1 formation at 50 uM incubated for 1 hr in presence of reconstituted protein system by LC-MS analysis; assay type: ADME; settings: recombinant enzyme; how it was run: as §4
[23] = Drug metabolism in Wistar rat liver microsomes assessed as CYP-mediated metabolite M22 formation at 0.5 to 23.5 uM prewarmed for 5 mins followed by NADPH addition and measured after 30 mins by HPLC-fluorescence detector analysis; assay type: ADME; settings: 35 min, dose 0.5-23.5 µM
[24] = Drug metabolism in Wistar rat liver microsomes assessed as CYP-mediated metabolite M23 formation at 0.5 to 23.5 uM prewarmed for 5 mins followed by NADPH addition and measured after 30 mins by HPLC-fluorescence detector analysis; assay type: ADME; settings: 35 min, dose 0.5-23.5 µM
Cytochrome P450 [25] = experiment: Drug metabolism in human liver microsomes assessed as CYP-mediated metabolite M22 formation at 0.5 to 23.5 uM prewarmed for 5 mins followed by NADPH addition and measured after 30 mins by HPLC-fluorescence detector analysis; assay type: ADME; settings: 35 min, dose 0.5-23.5 µM
Cytochrome P450 [26] = experiment: Drug metabolism in human liver microsomes assessed as CYP-mediated metabolite M23 formation at 0.5 to 23.5 uM prewarmed for 5 mins followed by NADPH addition and measured after 30 mins by HPLC-fluorescence detector analysis; assay type: ADME; settings: 35 min, dose 0.5-23.5 µM
[27] = Selectivity ratio of IC50 for antiproliferative activity against wild type chinese hamster CHO cells deficit in CYPs to IC50 for antiproliferative activity against chinese hamster CHO cells transfected with CYP1A1 by MTT assay; assay type: functional, Cricetulus griseus
How it was run: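 CHO wild-type and CYP1A1-transfected CHO cells were grown in DMEM at 37 °C, 5% CO₂. Compounds from DMSO stocks were tested at 0.001–100 μM, final DMSO ≤0.1%, for 96 h, then MTT. Ratio = CHOwt IC₅₀ / CHO1A1 IC₅₀; IC₅₀ values are mean ± SD of at least three independent assays.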

Molecule `CC(C)(C)OC(=O)N1CC(CCl)c2ccc(O)cc21` (stereo not drawn) has an IC50 (EJ [1]) of 8.1 µM, an IC50 (RT-112) of 11.1 µM and an IC50 (CHO [2]) of 7.3 µM. The IC50 (CHO [3]) was 6.5 µM.
With `COc1ccc2[nH]c(C(=O)N3CC(CCl)c4ccccc43)cc2c1` (stereo not drawn) the IC50 (EJ [1]) was 15 µM, the IC50 (RT-112) was 8.04 µM and the IC50 (CHO [2]) was 11.4 µM. For the same molecule, the IC50 (CHO [3]) was 1.2 µM, the IC50 (EJ [4]) was 17.2 µM and the IC50 (EJ [5]) was 2.5 µM. The IC50 (EJ [6]) was 1.9 µM, the IC50 (EJ [7]) was 13.5 µM and the IC50 (EJ [8]) was 19.8 µM. The Drug metabolism [9] was “Metabolite_Detected”, the Drug metabolism (Cytochrome P450 [10]) was “Metabolite_Detected” and the “Ratio IC50” value (EJ [11]) was 6.9. For the same molecule, the “Ratio IC50” value (EJ [12]) was 9.1, the “Ratio IC50” value (EJ [13]) was 1.3 and the “Ratio IC50” value (EJ [14]) was 0.9. For the same molecule, the Drug metabolism (Cytochrome P450 1A1 [15]) was “Metabolite_Detected”, the Drug metabolism (Cytochrome P450 1A1 [16]) was “Metabolite_Detected” and the Drug metabolism (Cytochrome P450 1A1 [17]) was “Metabolite_Notdetected”. The Drug metabolism (Cytochrome P450 1A2) was “Metabolite_Notdetected”, the Drug metabolism (Cytochrome P450 1A1 [18]) was “Metabolite_Detected” and the Drug metabolism (Cytochrome P450 1A1 [19]) was “Metabolite_Detected”. For the same molecule, the Drug metabolism (Cytochrome P450 1A1 [20]) was “Metabolite_Detected”, the Drug metabolism (Cytochrome P450 1A1 [21]) was “Metabolite_Detected” and the Drug metabolism (Cytochrome P450 1A1 [22]) was “Metabolite_Detected”. The Drug metabolism [23] was “Metabolite_Detected”, the Drug metabolism [24] was “Metabolite_Detected” and the Drug metabolism (Cytochrome P450 [25]) was “Metabolite_Detected”. For the same molecule, the Drug metabolism (Cytochrome P450 [26]) was “Metabolite_Detected” and the “Ratio IC50” value [27] was 10.
